Data set [1] is described as follows: Ratio of unbound plasma concentration in Sprague-Dawley rat model of formalin-induced nociception behavior at 10 mg/kg, po to IC50 for rat Nav1.7 by whole cell voltage clamp method. The essentials:
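Total phase II formalin-induced flinches were scored. Unbound plasma concentration was determined at each dose and related to the rat NaV1.7 IC50.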

A short description of data set [2]: Cmax in rat at 10 mg/kg, po by LC-MS/MS method. Format: ADME, organism-based. Set-up: dose 10 mg/kg, route oral. Conditions: in vivo.
Data set [3] has as its system Plasma. As to the kind of experiment: Plasma concentration in C57BL/6 mouse model of histamine-induced pruritus at 30 mg/kg, po. Format: ADME, organism-based. Conditions: in vivo. In outline: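 Male C57BL/6 mice got 30, 60 or 100 mg/kg PO in 30% hydroxypropyl β-cyclodextrin, pH 10.0, 120 min before the test. Histamine (8.15mM) was given intradermally to the nape of the neck just before testing, and scratch bouts were counted over 0–30 min. Diphenhydramine 30 mg/kg PO in water, 90 min before, served as control. Unbound plasma concentrations were measured.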

The subject of data set [4] is Plasma. As to the kind of experiment: Unbound plasma concentration in C57BL/6 mouse model of histamine-induced pruritus at 30 mg/kg, po. Conditions: in vivo. It counts as ADME, organism-based. In outline:
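The formalin arm received 2% formalin subcutaneously into the dorsal hind paw, and total phase II licking and lifting was scored. The pruritus arm was dosed 120 min before histamine (8.15mM, intradermal, nape of neck), and scratch bouts were counted over 0-30 min. Unbound plasma concentration was determined at each dose.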

As for `N#Cc1cc(C(F)(F)F)ccc1N1CCOc2cc(S(=O)(=O)Nc3nccs3)c(F)cc21`, the Ratio in data set [1] was 0.5. The compound further showed a Cmax in data set [2] of 950 to 990 nM. Further, the concentration with Plasma [3] was found to be 61000 nM. Also, the “Cp(f)” value in the data set with Plasma [4] is 370 nM.

A word on the Cmax: it is the highest concentration seen after dosing.

Source of the values: ChEMBL document CHEMBL4052683, “The discovery of benzoxazine sulfonamide inhibitors of NaV1.7: Tools that bridge efficacy and target engagement” (Bioorg Med Chem Lett, 2017).
